Laboratory results: publication PMC9055537 (RSC Advances, 2020)
Where a SMILES comes first, the peptide text is derived from it. [ ]: non-standard residue; d: D form. Nva = CCC[C@H](N)C(=O)O; Aib = CC(C)(N)C(=O)O

Each compound was assayed on PC-12 cells (assay: Cytotoxicity studies, MTT assay). Settings: highest tested concentration 20 μM, 6 h, MTT OD570, triplicate.
Format: cell-based, rat
How it was run: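 PC-12 cells were exposed to the test peptide alone at the stated dose for 6 h, with no Aβ added, and viability was read by MTT assay. Untreated cells were set as 100% (positive control). Samples were run in triplicate in three individual experiments and the readings were averaged (<5% variation).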

| Structure (SMILES) | cytotoxicity, % viable PC-12 cells |
| --- | --- |
| CC[C@H](C)[C@H](NC(=O)[C@@H](NC(=O)[C@H](N)Cc1ccccc1)C(C)C)C(=O)N[C@@H](C)C(N)=O [12c, D-Phe-Val-Ile-Ala-NH2] (H-[dF]VIA-NH2) | negligible cytotoxicity |

These compounds were tested against Aβ42 (Homo sapiens, UniProt P05067) (assay: Thioflavin-T fluorescence assay, inhibition of Aβ42 aggregation). Settings: 24 h, read-out: % inhibition of Aβ42 aggregation (ThT fluorescence), test peptide 10 μM (1:5), Aβ42 2 μM, co-incubated 24 h at 37 °C, λex 440 nm, λem 485 nm, mean of triplicate.
Format: biochemical

Sequence of Aβ42 (P05067 672-713): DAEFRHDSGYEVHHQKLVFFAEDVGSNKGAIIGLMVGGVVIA

| Structure (SMILES) | inhibition at 10 µM [%] |
| --- | --- |
| CC[C@H](C)[C@H](NC(=O)[C@@H](NC(=O)[C@H](N)C(C)C)C(C)C)C(=O)N[C@@H](C)C(N)=O [12a, D -Val-Val-Ile-Ala-NH2] (H-[dV]VIA-NH2) | 82.1 |
| CC[C@H](C)[C@H](NC(=O)[C@@H](NC(=O)[C@@H](N)Cc1ccccc1)C(C)C)C(=O)N[C@@H](C)C(N)=O [12b, Phe-Val-Ile-Ala-NH2] (H-FVIA-NH2) | 77.6 |
| CC[C@H](C)[C@H](NC(=O)[C@@H](NC(=O)[C@H]1CCCN1)C(C)C)C(=O)N[C@@H](C)C(N)=O [12d, D -Pro-Val-Ile-Ala-NH2] (H-[dP]VIA-NH2) | 39.8 |
| CCC[C@H](N)C(=O)N[C@H](C(=O)N[C@H](C(=O)N[C@@H](C)C(N)=O)[C@@H](C)CC)C(C)C [12e, Nva-Val-Ile-Ala-NH2] (H-[Nva]VIA-NH2) | 70.3 |
| CC[C@H](C)[C@H](NC(=O)[C@H](NC(=O)[C@@H](N)C(C)C)C(C)C)C(=O)N[C@@H](C)C(N)=O [13a, Val-D-Val-Ile-Ala-NH2] (H-V[dV]IA-NH2) | 15.7 |
| CC[C@@H](C)[C@@H](NC(=O)[C@@H](N)C(C)C)C(=O)N[C@H](C(=O)N[C@@H](C)C(N)=O)[C@@H](C)CC [13b, Val-D-Ile-Ile-Ala-NH2] (H-V[dI]IA-NH2) | 49.4 |
| CC[C@H](C)[C@H](NC(=O)C(C)(C)NC(=O)[C@@H](N)C(C)C)C(=O)N[C@@H](C)C(N)=O [13d, Val-Aib-Ile-Ala-NH2] (H-V[Aib]IA-NH2) | 45.3 |

Continued, values first:

| inhibition at 10 µM [%] | Structure (SMILES) |
| --- | --- |
| 21.8 | CC[C@@H](C)[C@@H](NC(=O)[C@@H](NC(=O)[C@@H](N)C(C)C)C(C)C)C(=O)N[C@@H](C)C(N)=O [14a, Val-Val-D-Ile-Ala-NH2] (H-VV[dI]A-NH2) |
| 0 | CC(C)C[C@H](NC(=O)[C@@H](NC(=O)[C@@H](N)C(C)C)C(C)C)C(=O)N[C@@H](C)C(N)=O [14b, Val-Val-Leu-Ala-NH2] (H-VVLA-NH2) |
| 23.2 | CC[C@H](C)[C@H](NC(=O)[C@@H](NC(=O)[C@@H](N)C(C)C)C(C)C)C(=O)N[C@H](C)C(N)=O [15a, Val-Val-Ile-D-Ala-NH2] (H-VVI[dA]-NH2) |
| 35.1 | CC[C@H](C)[C@H](NC(=O)[C@@H](NC(=O)[C@@H](N)C(C)C)C(C)C)C(=O)NC(C)(C)C(N)=O [15b, Val-Val-Ile-Aib-NH2] (H-VVI[Aib]-NH2) |
| 11 | CC[C@H](C)[C@H](NC(=O)[C@@H](NC(=O)[C@@H](N)C(C)C)C(C)C)C(=O)N[C@H](C(N)=O)C(C)C [15d, Val-Val-Ile-Val-NH2] (H-VVIV-NH2) |
| 31.2 | CC[C@H](C)[C@H](NC(=O)[C@@H](NC(=O)[C@@H](N)C(C)C)C(C)C)C(=O)N[C@@H](CC(C)C)C(N)=O [15e, Val-Val-Ile-Leu-NH2] (H-VVIL-NH2) |
| 14.2 | CC[C@H](C)[C@H](NC(=O)[C@@H]1CCCN1C(=O)[C@@H]1CCCN1)C(=O)N[C@@H](C)C(N)=O [16a, Pro-Pro-Ile-Ala-NH2] (H-PPIA-NH2) |

The compounds below were run against preformed Aβ42 fibrils (Homo sapiens, UniProt P05067) (assay: Thioflavin-T assay, deformation of preformed Aβ42 fibrils). Settings: 24 h, test peptide 0.5 μM (1:0.1), Aβ42 2 μM pre-aggregated 24 h.
Format: biochemical

Sequence of preformed Aβ42 fibrils (P05067 672-713): as above

| Structure (SMILES) | % Deformation of preformed Aβ42 fibrils [%] |
| --- | --- |
| CC[C@H](C)[C@H](NC(=O)[C@@H](NC(=O)[C@H](N)Cc1ccccc1)C(C)C)C(=O)N[C@@H](C)C(N)=O [12c, D-Phe-Val-Ile-Ala-NH2] (H-[dF]VIA-NH2) | 33.7 |

Same assay, conditions: 24 h, test peptide 1 μM (1:0.5), Aβ42 2 μM pre-aggregated 24 h

| Structure (SMILES) | % Deformation of preformed Aβ42 fibrils [%] |
| --- | --- |
| CC[C@H](C)[C@H](NC(=O)[C@@H](NC(=O)[C@H](N)Cc1ccccc1)C(C)C)C(=O)N[C@@H](C)C(N)=O [12c, D-Phe-Val-Ile-Ala-NH2] (H-[dF]VIA-NH2) | 34.9 |

Same assay, conditions: 24 h, test peptide 2 μM (1:1), Aβ42 2 μM pre-aggregated 24 h

| Structure (SMILES) | % Deformation of preformed Aβ42 fibrils [%] |
| --- | --- |
| CC[C@H](C)[C@H](NC(=O)[C@@H](NC(=O)[C@H](N)Cc1ccccc1)C(C)C)C(=O)N[C@@H](C)C(N)=O [12c, D-Phe-Val-Ile-Ala-NH2] (H-[dF]VIA-NH2) | 57.5 |
